In ChEMBL document CHEMBL4706701, “Synthesis and biological activity of selenopsammaplin A and its analogues as antitumor agents with DOT1L inhibitory activity” (Bioorg Med Chem, 2021):
Activity calls are given as the source filed them. The calls are words filed in the database; no cut-off is given here.

Legend:
MDA-MB-231 [1] = assay: Down regulation of CDH2 expression in human MDA-MB-231 cells at 50 to 200 nM measured after 48 hrs by Western blot analysis; assay type: functional, cell-based; details: dose 50-200 nM
Summary of the method: (§1)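 MDA-MB-231 cells exposed to compound for 48 h; lysates in 2× SDS sample buffer with orthovanadate and NaF, protein by BCA. 5–20 μg resolved on 8–15% SDS-PAGE, PVDF, BSA block, probed for E-cadherin, N-cadherin, ZEB1, vimentin; ECL detection, β-actin internal control, band densitometry. Mean ± SD (n = 3), three experiments.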

MDA-MB-231 [2] = assay: Antitumor activity against human MDA-MB-231 cells xenografted in BALB/c nu mouse assessed as tumor growth inhibition at 15 mg/kg, ip administered thrice per week for 38 days by caliper method relative to control; assay type: functional; details: MDA-MB-231, ip, 912 h, time 38 day, read-out: TGI
Summary of the method: (§2)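 Female BALB/c-nu mice (5–6 wk) given 1 × 10⁷ luciferase-expressing MDA-MB-231 cells in 50:50 DMEM/Matrigel into the fourth fat pad; randomized after 10 days (six per group). Dosed ip in EtOH/Cremophor/saline (5:5:90) three times weekly for 38 days. Tumor L, W, H measured by caliper, volume = LWH/2; body weight weekly; tumors excised and weighed at termination.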

[3] = molecular target: Histone-lysine N-methyltransferase, H3 lysine-79 specific (Homo sapiens) (UniProt Q8TEK3); assay: Inhibition of DOT1L in human MDA-MB-231 cells assessed as down regulation of H3K79me2 expression at 200 nM by Western blot analysis; assay type: cell-based
Histone-lysine N-methyltransferase, H3 lysine-79 specific (Homo sapiens), sequence (Q8TEK3 whole entry, looked up, the tested form may be a part): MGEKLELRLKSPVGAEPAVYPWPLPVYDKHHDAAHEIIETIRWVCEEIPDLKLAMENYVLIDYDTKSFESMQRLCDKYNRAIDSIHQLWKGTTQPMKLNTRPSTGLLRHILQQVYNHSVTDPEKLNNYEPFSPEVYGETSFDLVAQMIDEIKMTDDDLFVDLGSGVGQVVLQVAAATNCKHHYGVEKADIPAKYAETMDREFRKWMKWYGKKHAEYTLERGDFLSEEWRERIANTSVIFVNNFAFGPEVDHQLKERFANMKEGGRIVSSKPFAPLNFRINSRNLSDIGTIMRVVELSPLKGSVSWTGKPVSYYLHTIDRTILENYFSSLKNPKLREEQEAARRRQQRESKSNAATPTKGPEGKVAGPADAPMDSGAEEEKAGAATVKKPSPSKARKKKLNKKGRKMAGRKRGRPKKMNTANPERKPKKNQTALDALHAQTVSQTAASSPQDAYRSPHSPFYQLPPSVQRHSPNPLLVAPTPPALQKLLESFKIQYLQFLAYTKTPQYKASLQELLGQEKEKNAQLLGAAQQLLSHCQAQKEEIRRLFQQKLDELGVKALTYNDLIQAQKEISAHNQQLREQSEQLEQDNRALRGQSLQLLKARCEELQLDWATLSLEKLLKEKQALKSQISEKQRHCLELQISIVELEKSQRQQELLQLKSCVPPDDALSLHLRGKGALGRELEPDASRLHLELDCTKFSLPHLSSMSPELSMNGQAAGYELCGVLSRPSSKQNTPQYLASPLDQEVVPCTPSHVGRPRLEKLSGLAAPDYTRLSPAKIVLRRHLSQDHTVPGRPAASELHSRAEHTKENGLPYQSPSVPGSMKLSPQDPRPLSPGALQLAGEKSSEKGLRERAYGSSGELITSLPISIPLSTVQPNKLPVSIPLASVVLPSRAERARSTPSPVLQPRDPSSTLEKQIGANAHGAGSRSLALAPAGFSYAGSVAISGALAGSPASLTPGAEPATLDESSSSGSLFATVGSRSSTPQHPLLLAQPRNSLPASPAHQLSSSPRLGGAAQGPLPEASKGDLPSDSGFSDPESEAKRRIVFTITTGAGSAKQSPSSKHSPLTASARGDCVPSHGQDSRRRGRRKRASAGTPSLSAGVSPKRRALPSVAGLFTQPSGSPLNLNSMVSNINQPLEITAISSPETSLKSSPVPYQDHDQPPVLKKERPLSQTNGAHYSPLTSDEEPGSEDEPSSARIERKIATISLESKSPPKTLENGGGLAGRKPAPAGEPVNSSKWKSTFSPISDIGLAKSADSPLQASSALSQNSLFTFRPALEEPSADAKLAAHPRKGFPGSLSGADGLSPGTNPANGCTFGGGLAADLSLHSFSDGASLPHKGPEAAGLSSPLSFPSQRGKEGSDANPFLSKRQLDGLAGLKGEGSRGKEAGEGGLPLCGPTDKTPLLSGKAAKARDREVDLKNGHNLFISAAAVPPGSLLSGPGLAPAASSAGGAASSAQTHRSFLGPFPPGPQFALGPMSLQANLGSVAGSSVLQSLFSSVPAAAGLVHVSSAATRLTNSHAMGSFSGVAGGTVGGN
Summary of the method: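 MDA-MB-231 lysates were made in 2× SDS sample buffer with vanadate and fluoride. 5-20 μg protein was run on 8–15% SDS-PAGE and blotted to PVDF. Membranes were blocked in 5% BSA, probed for H3K79me2 with total histone H3, and detected by ECL. Mean ± SD (n = 3), representative of three separate experiments.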

[4] = Selectivity ratio of IC50 for human MCF-10A cells to IC50 for human A549 cells; assay type: toxicity; details: MCF-10A cells versus A549 cells, read-out: Ratio IC50
MDA-MB-231 [5] = assay: Antitumor activity against human MDA-MB-231 cells xenografted in BALB/c nu mouse assessed as reduction in tumor weight at 5 to 15 mg/kg, ip administered thrice per week for 38 days measured 1 week post last dose; assay type: functional, organism-based; details: dose 5-15 mg/kg, time 45.0 day; summary of the method: as §2
SK-HEP1 = assay: Cytotoxicity against human SK-HEP1 cells assessed as reduction in cell viability by SRB assay; assay type: functional, cell-based
Summary of the method: (§3)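 Cells seeded in 96-well plates and exposed to compounds for the stated times. Zero-day controls were incubated 30 min. Cells were fixed and stained with 0.4% SRB in 1% acetic acid, and bound dye was dissolved in 10 mM Tris (pH 10.0). A515 was read, and IC50 was calculated by non-linear regression.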

[6] = Selectivity ratio of IC50 for human MCF-10A cells to IC50 for human MDA-MB-231 cells; assay type: toxicity; details: MCF-10A cells versus MDA-MB-231 cells, read-out: Ratio IC50
MDA-MB-231 [7] = assay: Antitumor activity against human MDA-MB-231 cells xenografted in BALB/c nu mouse assessed as tumor growth inhibition at 5 mg/kg, ip administered thrice per week for 38 days by caliper method relative to control; assay type: functional; details: MDA-MB-231, ip, 912 h, time 38 day, read-out: TGI; summary of the method: as §2
MDA-MB-231 [8] = assay: Down regulation of CDH2 mRNA expression in human MDA-MB-231 cells at 50 to 200 nM measured after 24 hrs by RT-PCR analysis; assay type: functional, cell-based; details: dose 50-200 nM
MDA-MB-231 [9] = assay: Antimetastatic activity against human MDA-MB-231 cells xenografted in ip dosed BALB/c nu mouse assessed as up regulation of E-cadherin expression in tumor tissue administered thrice per week for 38 days measured 1 week post last dose by Western blot analysis; assay type: functional, organism-based; details: dose 5-15 mg/kg, time 45.0 day
Summary of the method: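 Frozen tumor portions from the orthotopic MDA-MB-231 nude mouse study homogenized in complete lysis buffer; protein by Bradford assay. Western blotting for H3K79me2, E-cadherin and vimentin, β-actin internal control, band intensities semi-quantified; three separate experiments.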

[10] = Selectivity ratio of IC50 for human MCF-10A cells to IC50 for human SK-HEP1 cells
Summary of the method: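 Cytotoxicity by SRB assay: cells seeded in 96-well plates and treated with compounds; fixed, stained with 0.4% SRB in 1% acetic acid, dye dissolved in 10 mM Tris (pH 10.0), absorbance read at 515 nm. IC50 by non-linear regression, means of at least three experiments; ratio of MCF10A IC50 to cancer-line IC50.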

MDA-MB-231 [11] = assay: Antimetastatic activity against human MDA-MB-231 cells xenografted in BALB/c nu mouse assessed as reduction in metastatic cells in lung tissue at 5 to 15 mg/kg, ip administered thrice per week for 38 days measured 1 week post last dose by H and E staining based immunohistochemical analysis; assay type: functional, organism-based; details: dose 5-15 mg/kg, time 45.0 day
Summary of the method: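 Tumors and lungs from orthotopic MDA-MB-231/Luc nude mice (ip dosing three times weekly, 38 days) fixed in 4% PFA, paraffin-embedded, sectioned, antigen-retrieved. Lungs H&E-stained for metastatic cells; tumor sections immunostained for Ki67, H3K79me2, E-cadherin, vimentin with HRP detection, hematoxylin counterstain, imaged at 200×.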

HCT-116 = assay: Cytotoxicity against human HCT-116 cells assessed as reduction in cell viability by SRB assay; assay type: functional, cell-based; summary of the method: as §3
[12] = molecular target: Histone-lysine N-methyltransferase, H3 lysine-79 specific (Homo sapiens) (UniProt Q8TEK3); assay: Inhibition of human N-terminal GST-tagged DOT1L (2 to 416 residues) expressed in Escherichia coli at 200 nM using DOT1L substrate measured after 2 hrs in presence of SAM by ELISA
Summary of the method: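 Cell-free DOT1L enzyme activity assay using 500 ng DOT1L per well. Compound was incubated 2 h before read-out. EPZ-5676 (100 nM) was the positive control. Mean ± SD (n = 3), representative of three separate experiments.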

MDA-MB-231 [13] = assay: Antimetastatic activity against human MDA-MB-231 cells xenografted in BALB/c nu mouse assessed as reduction in luciferase signal in tumor site at 5 to 15 mg/kg, ip administered thrice per week for 38 days measured 1 week post last dose by luciferase based imaging analysis; assay type: functional, organism-based; details: dose 5-15 mg/kg, time 45.0 day
Summary of the method: (§4)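 Orthotopic luciferase-expressing MDA-MB-231 model in female BALB/c-nu mice, ip dosing in EtOH/Cremophor/saline (5:5:90) three times weekly for 38 days. One week later anesthetized mice imaged by IVIS 15 min after D-luciferin (150 mg/kg in PBS); lungs and other organs then excised and imaged ex vivo.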

MDA-MB-231 [14] = assay: Antimetastatic activity against human MDA-MB-231 cells xenografted in BALB/c nu mouse assessed as reduction in luciferase signal in lung tissue at 5 to 15 mg/kg, ip administered thrice per week for 38 days measured 1 week post last dose by luciferase based imaging analysis; assay type: functional, organism-based; details: dose 5-15 mg/kg, time 45.0 day; summary of the method: as §4
MDA-MB-231 [15] = assay: Cytotoxicity against human MDA-MB-231 cells assessed as reduction in cell viability by SRB assay; assay type: functional, cell-based; summary of the method: as §3
MDA-MB-231 [16] = assay: Up regulation of CDH1 expression in human MDA-MB-231 cells at 50 to 200 nM measured after 48 hrs by Western blot analysis; assay type: functional, cell-based; details: dose 50-200 nM; summary of the method: as §1
MCF-10A = assay: Cytotoxicity against human MCF-10A cells assessed as reduction in cell viability by SRB assay; assay type: cell-based; summary of the method: as §3
[17] = Selectivity ratio of IC50 for human MCF-10A cells to IC50 for human HCT-116 cells; assay type: toxicity; details: MCF-10A cells versus HCT-116 cells, read-out: Ratio IC50

With `O=C(NCC[Se][Se]CCNC(=O)/C(Cc1ccccc1)=N/O)/C(Cc1ccccc1)=N/O` the Activity (MDA-MB-231 [1]) was “Active”, the inhibition in vivo at 15 mg/kg (MDA-MB-231 [2]) was 55.1% and the “H3K79me2 downregulation (active/not active)” value [3] was “Active”. The selectivity ratio [4] was greater than 100, the Activity (MDA-MB-231 [5]) was “Active” and the IC50 (SK-HEP1) was 120 nM. For the same compound, the selectivity ratio [6] was greater than 100, the inhibition in vivo at 5 mg/kg (MDA-MB-231 [7]) was 45.5% and the Activity (MDA-MB-231 [8]) was “Active”. For the same compound, the Activity (MDA-MB-231 [9]) was “Dose-dependent effect”, the “Ratio IC50” value [10] was greater than 100 and the Activity (MDA-MB-231 [11]) was “Active”. The IC50 (HCT-116) was 90 nM, the inhibition [12] was “Active” and the Activity (MDA-MB-231 [13]) was “Active”. The Activity (MDA-MB-231 [14]) was “Active”, the IC50 (MDA-MB-231 [15]) was 60 nM and the Activity (MDA-MB-231 [16]) was “Active”. For the same compound, the IC50 (MCF-10A) was 18100 nM and the selectivity ratio [17] was greater than 100.
